167 variants from the RNAGym collection of RNA variant scans (doi:10.1002/anie.201605470) can be followed below.

To fix the notation:
B1: Osa-1-4 twister ribozyme (parent)
chain: CCGCCUAACACUGCCAAUGCCGGUCCCAAGCCCGGAUAAAAGUGGAGGGGGCGG

The variants in this series derive from B1. Kind of series: self-cleavage, relative activity (ratio to wild type); higher = more cleavage; co-transcriptional. In a few lines: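 A DNA template for a 54-nucleotide Oryza sativa twister ribozyme was synthesised with 97 % wild-type base and 1 % of each other base at the 48 positions downstream of the cleavage site. It was transcribed in vitro for 2 h at 37 °C, allowing co-transcriptional self-cleavage, then reverse-transcribed with a template-switching oligonucleotide, PCR-amplified and deep-sequenced. Cleavage status was scored from reads with or without upstream sequence. Relative activity is fraction cleaved normalised to wild type.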
For A39U C52G, the self-cleavage is 1.01.

As for A40C C25U, the self-cleavage turned out to be 0.04.

Consider A40C C25G, for which the self-cleavage was found to be 0.03.

Take A40C C25A: the self-cleavage was 0.03.

On to A39U U12C, for which the self-cleavage amounted to 0.15.

In the case of A39U U12A, the self-cleavage was determined as 0.59.

For A39U U12G, the self-cleavage is 0.15.

Regarding A39G G13U, the self-cleavage came to 0.03.

As for A39G G13C, the self-cleavage came out at 0.03.

A39G G13A: the self-cleavage was found to be 0.07.

As for A40C U12C, the self-cleavage is 0.07.

With A40C U12A, the self-cleavage came to 0.5.

Consider A40C U12G, for which the self-cleavage was 0.47.

In the case of A39G G47A, the self-cleavage was determined as 0.13.

Take A39G G47U: the self-cleavage was 0.13.

Consider A39G G47C, for which the self-cleavage is 0.09.

Consider A40C C52G, for which the self-cleavage turned out to be 0.09.

As to A40C C52A, the self-cleavage was 0.11.

For the variant A40C C52U, the self-cleavage amounted to 0.1.

Consider A39U G35A, for which the self-cleavage amounted to 0.83.

For the variant A39U G35C, the self-cleavage was determined as 0.19.

Regarding A39U G35U, the self-cleavage came to 0.87.

Take A39G G49C: the self-cleavage was 0.08.

In the case of A39G G49U, the self-cleavage came to 0.1.

As to A39G G49A, the self-cleavage turned out to be 0.26.

Turning to A39U A8U, the self-cleavage is 0.16.

With A39U A8G, the self-cleavage was 0.31.

As for A39U A8C, the self-cleavage is 0.08.

In the case of A39U G34C, the self-cleavage worked out at 0.25.

For A39U G34A, the self-cleavage was determined as 0.68.

A39U G34U: the self-cleavage was 0.53.

On to A39U C27G, for which the self-cleavage came out at 0.09.

For A39U C27U, the self-cleavage is 0.12.

Consider A39U C27A, for which the self-cleavage was found to be 0.12.

Turning to A40G C11A, the self-cleavage amounted to 0.14.

Consider A40C G13A, for which the self-cleavage came to 0.03.

In the case of A40C G13C, the self-cleavage is 0.01.

As for A40C G13U, the self-cleavage is 0.01.

Consider A39U U43C, for which the self-cleavage came out at 0.12.

For the variant A39U U43G, the self-cleavage is 0.18.

In the case of A39U U43A, the self-cleavage was found to be 0.43.

In the case of A40C A8G, the self-cleavage worked out at 0.05.

For A40C A8U, the self-cleavage came to 0.04.

A40C A8C: the self-cleavage is 0.04.

Consider A39U C31U, for which the self-cleavage came out at 0.67.

In the case of A39U C31A, the self-cleavage worked out at 0.03.

As to A39U C31G, the self-cleavage is 0.08.

A40C G49C: the self-cleavage stood at 0.02.

For the variant A40C G49A, the self-cleavage amounted to 0.04.

Take A40C G49U: the self-cleavage was found to be 0.03.

For A39U A7G, the self-cleavage stood at 0.2.

In the case of A39U A7U, the self-cleavage worked out at 0.08.

In the case of A39U A7C, the self-cleavage worked out at 0.04.

As for A40G A8U, the self-cleavage was determined as 0.11.

On to A40G A8C, for which the self-cleavage was 0.06.

A40G A8G: the self-cleavage is 0.18.

In the case of A40C G53C, the self-cleavage is 0.04.

For A40C G53U, the self-cleavage stood at 0.05.

With A40C G53A, the self-cleavage was 0.09.

In the case of A39U U37G, the self-cleavage came to 1.02.

Regarding A39U U37C, the self-cleavage stood at 1.

In the case of A39U U37A, the self-cleavage worked out at 0.99.

Take A39G G23A: the self-cleavage turned out to be 0.2.

For the variant A39G G23C, the self-cleavage was 0.07.

As for A39G G23U, the self-cleavage turned out to be 0.07.

Consider A39U C20A, for which the self-cleavage turned out to be 0.84.

With A39U C20U, the self-cleavage amounted to 0.96.

As to A39U C20G, the self-cleavage is 0.09.

Regarding A39U A41G, the self-cleavage was found to be 0.26.

As for A39U A41U, the self-cleavage was 1.03.

In the case of A39U A41C, the self-cleavage came out at 0.66.

Consider A40C C21U, for which the self-cleavage amounted to 0.09.

Consider A40C C21G, for which the self-cleavage came out at 0.02.

Consider A40C C21A, for which the self-cleavage was 0.07.

Consider A40C U24A, for which the self-cleavage worked out at 0.04.

On to A40C U24G, for which the self-cleavage is 0.01.

For A40C U24C, the self-cleavage was found to be 0.03.

Turning to A40G A41C, the self-cleavage is 0.41.

For the variant A40G A41G, the self-cleavage was 0.22.

Regarding A40G A41U, the self-cleavage was found to be 0.91.

Consider A39U C33G, for which the self-cleavage came out at 0.07.

Regarding A39U C33A, the self-cleavage was 0.09.

On to A39U C33U, for which the self-cleavage is 0.52.

Take A39G G35U: the self-cleavage amounted to 0.87.

As to A39G G35A, the self-cleavage was 0.78.

A39G G35C: the self-cleavage was found to be 0.22.

For the variant A40C G35C, the self-cleavage was 0.05.

For the variant A40C G35U, the self-cleavage is 0.08.

As for A40C G35A, the self-cleavage turned out to be 0.08.

Regarding A40C G34A, the self-cleavage is 0.06.

On to A40C G34C, for which the self-cleavage came out at 0.06.

A40C G34U: the self-cleavage was determined as 0.05.

Turning to A39G G22A, the self-cleavage is 0.95.

As to A39G G22C, the self-cleavage amounted to 0.08.

Take A39G G22U: the self-cleavage amounted to 0.26.

A39G G54C: the self-cleavage turned out to be 0.76.

On to A39G G54U, for which the self-cleavage was determined as 0.8.

As to A39G G54A, the self-cleavage was 0.79.

Turning to A39U G44A, the self-cleavage stood at 0.77.

As to A39U G44C, the self-cleavage came out at 0.91.

As to A39U G44U, the self-cleavage is 0.9.

Consider A40C G44U, for which the self-cleavage was determined as 0.06.

As for A40C G44C, the self-cleavage stood at 0.09.

As for A40C G44A, the self-cleavage came to 0.09.

As for A40C G54A, the self-cleavage is 0.09.

As to A40C G54U, the self-cleavage came to 0.12.

For the variant A40C G54C, the self-cleavage is 0.07.

In the case of A40C C31U, the self-cleavage was 0.06.

For A40C C31G, the self-cleavage is 0.02.

Take A40C C31A: the self-cleavage was determined as 0.02.

For A40C, the self-cleavage is 0.09.

For the variant A40G, the self-cleavage came to 0.91.

For the variant A39G C33G, the self-cleavage is 0.07.

As to A39G C33U, the self-cleavage is 0.63.

For A39G C33A, the self-cleavage was 0.08.

As for A40C G30U, the self-cleavage was found to be 0.01.

Regarding A40C G30C, the self-cleavage was 0.02.

Regarding A40C G30A, the self-cleavage was determined as 0.02.

For A39G U37A, the self-cleavage turned out to be 1.01.

Regarding A39G U37C, the self-cleavage came to 1.

Turning to A39G U37G, the self-cleavage was 1.01.

In the case of A39G G50U, the self-cleavage came to 1.

Take A39G G50C: the self-cleavage is 0.84.

Take A39G G50A: the self-cleavage worked out at 0.72.

Regarding A39G U43A, the self-cleavage was found to be 0.8.

On to A39G U43C, for which the self-cleavage was found to be 0.24.

As for A39G U43G, the self-cleavage stood at 0.36.

In the case of A39G G34A, the self-cleavage is 0.8.

Consider A39G G34C, for which the self-cleavage amounted to 0.42.

Take A39G G34U: the self-cleavage came out at 0.68.

Turning to A39G U12G, the self-cleavage worked out at 0.28.

A39G U12A: the self-cleavage was found to be 0.69.

Consider A39G U12C, for which the self-cleavage was found to be 0.19.

As to A40C U43A, the self-cleavage amounted to 0.07.

As for A40C U43C, the self-cleavage is 0.07.

For the variant A40C U43G, the self-cleavage is 0.07.

As for A39U G30U, the self-cleavage came to 0.05.

On to A39U G30C, for which the self-cleavage was 0.05.

Regarding A39U G30A, the self-cleavage turned out to be 0.04.

With A39G G19C, the self-cleavage stood at 0.31.

Consider A39G G19A, for which the self-cleavage was 0.7.

For the variant A39G G19U, the self-cleavage is 0.26.

For A39U, the self-cleavage is 1.

Regarding A39U C26U, the self-cleavage was determined as 0.54.

With A39U C26G, the self-cleavage came to 0.11.

As to A39U C26A, the self-cleavage was found to be 0.04.

On to A39U G54C, for which the self-cleavage came out at 0.73.

For A39U G54A, the self-cleavage turned out to be 0.73.

In the case of A39U G54U, the self-cleavage was 0.77.

On to A40G C9G, for which the self-cleavage amounted to 0.18.

In the case of A40G C9U, the self-cleavage came to 0.23.

On to A40G C9A, for which the self-cleavage stood at 0.09.

As to A40C C26G, the self-cleavage was determined as 0.02.

As to A40C C26U, the self-cleavage was 0.04.

Turning to A40C C26A, the self-cleavage was determined as 0.02.

A40C A46C: the self-cleavage is 0.04.

Turning to A40C A46U, the self-cleavage is 0.03.

For A40C A46G, the self-cleavage is 0.02.

A39G G53U: the self-cleavage is 0.2.

As for A39G G53A, the self-cleavage worked out at 0.55.

In the case of A39G G53C, the self-cleavage was determined as 0.08.

Turning to A40C G51U, the self-cleavage came out at 0.06.

Regarding A40C G51C, the self-cleavage amounted to 0.04.

For A40C G51A, the self-cleavage was 0.06.

As for A40C G45C, the self-cleavage was found to be 0.03.

As for A40C G45A, the self-cleavage amounted to 0.04.

On to A40C G45U, for which the self-cleavage came to 0.03.
